From ChEMBL document CHEMBL3259541, “Synthesis and biological evaluation of antimetastatic agents predicated upon dihydromotuporamine C and its carbocyclic derivatives” (J Med Chem, 2014) come the findings set out here.

For data set [1], the system named is Mus musculus. Briefly: Toxicity in immune-compromised mouse assessed as adverse event at 2.66 mg/kg,ip 5 days per week for 2 weeks. The class given is organism-based. On the set-up: dose 2.66 mg/kg. The conditions noted are these: in vivo.
Data set [2] relates to L3.6pl. Description: Antimetastatic activity against human L3.6PL cells injected into pancreas of immune-compromised mouse assessed as liver micrometastasis at 2.66 mg/kg,ip 5 days per week for 2 weeks after 7 days of tumor cells inoculation by microscopically. The class given is functional, organism-based. Set-up: dose 2.66 mg/kg. The method in brief:
(§1)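 Nu/nu mice engrafted with human L3.6pl pancreatic tumor cells; vehicle or compound given ip 5 days/week for 2 weeks (10 injections; 2.50 mg/kg for one agent, 2.66 mg/kg equimolar for the other), n=7 per group. Livers collected at termination; micrometastasis incidence and size scored macroscopically and on sections by H&E, human Ki67 and human cytokeratin-18 immunohistochemistry.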

For data set [3], the system named is L3.6pl. Briefly: Effect on intracellular ceramide population in human L3.6PL cells assessed as sphingomyelin N20:1 level measured per mg of protein at 0.6 uM after 48 hrs incubation by mass spectrometry analysis (reference value: 0.04 +/- 0.01 nmol). The class given is functional.
Data set [4] deals with L3.6pl. Briefly: Effect on intracellular ceramide population in human L3.6PL cells assessed as sphingomyelin N22:1 level measured per mg of protein at 0.6 uM after 48 hrs incubation by mass spectrometry analysis (reference value: 0.23 +/- 0.07 nmol). The class given is functional.
The subject of data set [5] is L3.6pl. Briefly: Effect on intracellular ceramide population in human L3.6PL cells assessed as sphingomyelin N26:1 level measured per mg of protein at 0.6 uM after 48 hrs incubation by mass spectrometry analysis (reference value: 0.01 +/- 0.00 nmol). The class given is functional.
The subject of data set [6] is CHO-MG. Briefly: Cytotoxicity against polyamine transporter deficient CHO-MG cells assessed as cell growth after 48 hrs incubation by MTS assay in presence of 1 mM aminoguanidine. The class given is ADME, cell-based. The conditions noted are these: Cricetulus griseus. In a few lines:
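CHO and polyamine-transport-deficient CHO-MG* cells pretreated 24 h with 1 mM aminoguanidine, then exposed to compound for 48 h at 37 °C. Triplicate. IC50 taken as 50% growth inhibition. PTS selectivity expressed as the CHO-MG*/CHO IC50 ratio.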
Background: Tetrazolium assays rely on reduction of a dye to a coloured formazan, in cell work by metabolically active cells.

For data set [7], the system named is L3.6pl. Briefly: Antimigratory activity against human L3.6PL cells assessed as cell migration inhibition after 48 hrs incubation by wound healing assay in presence of 250 uM aminoguanidine treated 24 hrs prior compound addition. The class given is functional, cell-based.
The subject of data set [8] is L3.6pl. Briefly: Effect on intracellular ceramide population in human L3.6PL cells assessed as ceramide N16:0 to N22:1 ratio measured at 0.6 uM after 48 hrs incubation by mass spectrometry analysis (reference value: 5.8 no_unit).
Data set [9] has as its system L3.6pl. Briefly: Antimetastatic activity against human L3.6PL cells injected into pancreas of immune-compromised mouse assessed as liver micrometastasis at 2.66 mg/kg,ip 5 days per week for 2 weeks after 7 days of tumor cells inoculation by Hematoxylin and eosin staining.
Data set [10] relates to L3.6pl. Description: Antimetastatic activity against human L3.6PL cells injected into pancreas of immune-compromised mouse assessed as liver micrometastasis at 2.66 mg/kg,ip 5 days per week for 2 weeks after 7 days of tumor cells inoculation by human Ki67 immunohistochemical staining.
The nature of data set [11]: Toxicity in immune-compromised mouse compound treated ip 5 days per week for 2 weeks. The conditions noted are these: in vivo. The class given is organism-based.
For data set [12], the system named is Mus musculus. Briefly: Toxicity in immune-compromised mouse assessed as adverse event at 2.5 mg/kg,ip 5 days per week for 2 weeks. The class given is organism-based. Set-up: dose 2.5 mg/kg. The conditions noted are these: in vivo.
In data set [13] the test system is L3.6pl. Description: Antimetastatic activity against human L3.6PL cells injected into pancreas of immune-compromised mouse assessed as liver micrometastasis at 2.5 mg/kg,ip 5 days per week for 2 weeks after 7 days of tumor cells inoculation by microscopically. The class given is functional, organism-based. Set-up: dose 2.5 mg/kg. In a few lines:
as §1

Data set [14] relates to L3.6pl. Description: Effect on intracellular ceramide population in human L3.6PL cells assessed as ceramide N22:1 level measured as contribution to total ceramide population at 0.6 uM after 48 hrs incubation by mass spectrometry analysis relative to untreated control.
Data set [15] relates to L3.6pl. Briefly: Antimetastatic activity against human L3.6PL cells injected into pancreas of immune-compromised mouse assessed as liver micrometastasis at 2.5 mg/kg,ip 5 days per week for 2 weeks after 7 days of tumor cells inoculation by Hematoxylin and eosin staining.
Data set [16] relates to L3.6pl. Briefly: Antimetastatic activity against human L3.6PL cells injected into pancreas of immune-compromised mouse assessed as liver micrometastasis at 2.5 mg/kg,ip 5 days per week for 2 weeks after 7 days of tumor cells inoculation by human Ki67 immunohistochemical staining.

Calls of active or inactive are those of the source. The calls are words filed in the database; no cut-off is given here.

By IC50 is commonly meant the concentration that gives 50% inhibition. `Cl.NCCCNCCCNCC1CCCCCCCCCCCCCC1`: the Activity result is “Non-toxic” in [1], 0.05 nmol in data set [3], 0.3 nmol in [4] and 0.01 nmol in data set [5]. Besides, the outcome in data set [2], in [9] and in [10] was Active. For the same molecule, the IC50 in [6] was found to be 87.3 µM. In addition, in data set [7], the inhibition entry was “Dose-dependent effect”. In addition, the Ratio in data set [8] amounted to 8.4.

In data set [11], `Cl.NCCCNCCCN1CCCCCCCCCCCCCC1` displayed an MTD at 2 weeks of 2.5 mg/kg. Also, the Activity result in data set [12] is on record as “Non-toxic”; in data set [3], 0.04 nmol; in [4], 0.26 nmol; in data set [5], 0.01 nmol. Further, the result in data set [13], in data set [15] and in data set [16] was inactive. For the same molecule, the concentration for half-maximal inhibition (IC50) in [6] is 2.96 µM. Also, the Ratio in [8] came to 1.1. Moreover, the “fold change (FC)” value in data set [14] is recorded as 2.8.
